The target of assay [1] is T1, Beta-secretase 1 (Homo sapiens, UniProt P56817). The experiment in a line: Inhibition of recombinant BACE1 (unknown origin) at 1.3 mM. The method, boiled down: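 Recombinant BACE1 was incubated with a synthetic dodecapeptide substrate carrying the Swedish-type BACE1 cleavage sequence, in 40 mM AcONa buffer (pH 4.0) with 10% glycerol, 10 mM DTT and 4 M NaCl. The reaction mixture was analysed by reversed-phase C18 HPLC using a 10–40% MeCN gradient over 30 min in aq 0.1% TFA. Inhibition was read from the decrease of the substrate.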
T1 sequence (P56817 whole entry): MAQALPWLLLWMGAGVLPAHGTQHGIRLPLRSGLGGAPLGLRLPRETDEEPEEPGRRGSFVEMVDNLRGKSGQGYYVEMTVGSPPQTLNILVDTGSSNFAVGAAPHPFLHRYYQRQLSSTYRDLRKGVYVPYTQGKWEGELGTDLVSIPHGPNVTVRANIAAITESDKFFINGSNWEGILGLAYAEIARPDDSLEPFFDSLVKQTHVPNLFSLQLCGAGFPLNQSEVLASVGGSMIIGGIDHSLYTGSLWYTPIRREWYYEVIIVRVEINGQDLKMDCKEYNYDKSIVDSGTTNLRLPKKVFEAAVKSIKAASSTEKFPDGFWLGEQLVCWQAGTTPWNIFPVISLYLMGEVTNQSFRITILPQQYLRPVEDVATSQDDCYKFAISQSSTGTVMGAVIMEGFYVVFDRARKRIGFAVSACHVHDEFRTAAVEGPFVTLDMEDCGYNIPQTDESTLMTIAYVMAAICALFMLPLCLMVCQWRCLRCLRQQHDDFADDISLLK

The target of assay [2] is T1, Beta-secretase 1. The experiment in a line: Inhibition of recombinant BACE1 (unknown origin) at 0.67 mM.
The target of assay [3] is T1, Beta-secretase 1. The experiment in a line: Inhibition of recombinant BACE1 (unknown origin).
Assay [4] deals with T1, Beta-secretase 1. The experiment in a line: Non-competitive inhibition of recombinant BACE1 (unknown origin) by Lineweaver-Burk plot analysis.

Active and inactive are the calls of the source. No cut-off for these calls is given here.

A word on the inhibition: it is the change of the read-out against control, counted positive when it falls. As usually defined, the IC50 is the point on the concentration scale where inhibition reaches its midpoint.

With `COCCOCOC(=C\C(=O)/C=C/c1ccc(OCOCCOC)c(OC)c1)/C=C/c1ccc(OCOCCOC)c(OC)c1`, at Beta-secretase 1 [1], the inhibition was found to be 36%. For the compound `COc1ccc(CCC(O)C(C(C)C)C(O)CCc2ccc(OC)c(OC)c2)cc1OC` (stereo unspecified), the inhibition at Beta-secretase 1 [2] is 9%. Same read-out and setting: then `N#Cc1cccc(/C=C/C(O)=C/C(=O)/C=C/c2ccc(O)c(O)c2)c1`, with 21%. On the same count and under the same terms, then `O=C(/C=C(O)/C=C/c1ccc(O)cc1)/C=C/c1ccc(O)c(O)c1`, with 18%.

With `COc1ccc(/C=C/C(=O)/C(=C(O)/C=C/c2ccc(OC)c(OC)c2)C(C)C)cc1OC`, at Beta-secretase 1 [2], the inhibition was 4%. As to `O=C(/C=C(O)/C=C/c1c[nH]c2ccccc12)/C=C/c1ccc(O)c(O)c1`, the IC50 at Beta-secretase 1 [3] is 450 µM. Also, the inhibition at Beta-secretase 1 [2] is 71%.

In the case of `COc1ccc(CCCC(C(=O)CCc2ccc(OC)c(OC)c2)C(C)C)cc1OC` (stereo unspecified), at Beta-secretase 1 [2], the inhibition is 5%. Take `COc1cc(CCC(=O)/C=C(\O)CCc2ccc(O)c(OC)c2)ccc1O`: on Beta-secretase 1 [1], the inhibition was 7%. Take `O=C(/C=C(O)/C=C/c1cccc(O)c1)/C=C/c1cccc(O)c1`: at Beta-secretase 1 [2], the inhibition stood at 33%. For the compound `COCCOCOc1ccc(CCC(=O)/C=C(\O)CCc2ccc(OCOCCOC)c(OC)c2)cc1OC`, at Beta-secretase 1 [1], the inhibition is 17%.

Consider `COc1ccc(/C=C/C(=O)/C=C(O)/C=C/c2ccc(OC)c(OC)c2)cc1OC`, for which, on Beta-secretase 1 [2], the inhibition was 0%.

`COc1ccc(CCC(=O)C(C(C)C)C(O)CCc2ccc(OC)c(OC)c2)cc1OC` (stereo unspecified): at Beta-secretase 1 [2], the inhibition is 1%. Regarding `COc1cc(CCC(=O)CC(O)CCc2ccc(O)c(OC)c2)ccc1O` (stereo unspecified), the inhibition at Beta-secretase 1 [1] was found to be 7%.

On to `O=C(/C=C(O)/C=C/c1ccccc1O)/C=C/c1ccc(O)c(O)c1`, for which, on Beta-secretase 1 [3], the IC50 was 250 µM. Also, on Beta-secretase 1 [4], the inhibition entry was “Active”. Moreover, on Beta-secretase 1 [2], the inhibition turned out to be 100%.

For the compound `O=C(/C=C(O)/C=C/c1cccc([N+](=O)[O-])c1)/C=C/c1ccc(O)c(O)c1`, the IC50 on Beta-secretase 1 [3] was found to be 1800 µM. The inhibition on Beta-secretase 1 [2] came to 18%.

For `O=C(/C=C(O)/C=C/c1ccc(O)c(O)c1)/C=C/c1ccc(O)c(O)c1`, at Beta-secretase 1 [3], the IC50 amounted to 2200 µM. Besides, on Beta-secretase 1 [2], the inhibition was determined as 25%. Consider `O=C(/C=C(O)/C=C/c1ccc[nH]1)/C=C/c1ccc(O)c(O)c1`, for which, at Beta-secretase 1 [2], the inhibition worked out at 30%. On to `COCCOCOc1ccc(/C=C/C(=O)/C=C(O)/C=C/c2ccc(OCOCCOC)c(OC)c2)cc1OC`, for which the inhibition at Beta-secretase 1 [1] was 19%. Turning to `COc1cc(/C=C/C(=O)/C=C(O)/C=C/c2ccc(Br)cc2)ccc1O`, the inhibition at Beta-secretase 1 [2] came out at 5%. For the compound `COc1cc(/C=C/C(O)=C/C(=O)/C=C/c2ccc(O[Si](C)(C)C(C)(C)C)c(OC)c2)ccc1O`, the inhibition at Beta-secretase 1 [1] turned out to be 22%. Regarding `O=C(/C=C(O)/C=C/c1ccccc1)/C=C/c1ccccc1`, the inhibition at Beta-secretase 1 [2] stood at 1%.

As for `COCCOCOc1ccc(CCC(=O)CC(O)CCc2ccc(OCOCCOC)c(OC)c2)cc1OC` (stereo unspecified), the inhibition on Beta-secretase 1 [1] is 15%. For `COc1ccccc1/C=C/C(O)=C/C(=O)/C=C/c1ccc(O)c(O)c1`, the IC50 on Beta-secretase 1 [3] turned out to be 1400 µM. Further, the inhibition at Beta-secretase 1 [2] was found to be 47%. For `COc1cc(/C=C/C(O)=C/C(=O)/C=C/c2ccc(O)cc2)ccc1O` [DEMETHOXYCURCUMIN] the same measures were 1600 µM and 35%. Turning to `O=C(/C=C(O)/C=C/c1ccccc1)/C=C/c1ccc(O)c(O)c1`, the inhibition at Beta-secretase 1 [2] came to 26%.

As for `COCOc1ccc(/C=C/C(=O)/C=C(O)/C=C/c2ccc(OCOC)c(OC)c2)cc1OC`, the inhibition on Beta-secretase 1 [2] stood at 7%. Still for that read-out and setting: then `O=C(/C=C(O)/C=C/c1cccnc1)/C=C/c1ccc(O)c(O)c1`, with 21%; and `COc1cc(/C=C/C(=O)/C(=C(O)/C=C/c2ccc(O)c(OC)c2)C(C)C)ccc1O`, with 6%.

In the case of `COCCOCOc1ccc(/C=C/C(=O)/C=C(O)/C=C/c2ccc(O)c(OC)c2)cc1OC`, the inhibition at Beta-secretase 1 [1] was determined as 17%.
